Bioassay records (PubChem BioAssay)
NRP1-CendR mod = NRP-1/CendR interaction modulation | hit rate 0.85% among 360,000 | FAM-RPARPAR peptide binding to NRP-1, fluorescence polarization | inhibition, % at 25 µM;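 active = inhibition or corrected inhibition above about 18%, plus a signal ratio from 0.5 to 1.5, limit read from the data, passing the limit was not always enough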
ADAM10 inh = inhibitors of human ADAM10. inhibition, % at 7 µM. hit rate 0.62% among 370,000. AID 720582. O14672. recombinant ADAM10, EDANS/DABCYL FRET peptide cleavage, 3 h;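 active = inhibition above a per-campaign cutoff equal to the mean of compounds falling between control-based bounds plus 3 SD, cut at about 20% in these data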
Arr AP2 block = human beta-arrestin and AP2 interaction inhibition. FITC-arrestin peptide / GST-AP2 beads, flow cytometry; AP2 beta2 appendage carries R879A mutation. AID 504490. inhibition, % at 10 µM. hit rate 0.31% among 340,000;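 active = inhibition above a set limit, near 3 SD of compounds lacking own fluorescence, cut at about 54% in these data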
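System: GST-AP2 R879A glutathione beads; medium: PBS, Tween 20 0.05%, BSA 0.1%; reagent: fluorescein-tagged arrestin peptide at 50 nM final; schedule: pre-incubation 12 min, peptide binding 1 h, room temperature; detection: flow cytometry, FL1 (488/535 nm); read-out: inhibition as reduced fluorescein signal on beads, percent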
ADAM17 inh = inhibitors of human ADAM17; recombinant ADAM17, EDANS/DABCYL FRET peptide cleavage; inhibition, % at 6.95 µM; hit rate 0.83% among 370,000;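 active = inhibition above the mean of compounds lying between control limits plus 3 SD, set per campaign, cut at about 8.5% in these data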
Target sequence (P78536 215-824 limits assumed): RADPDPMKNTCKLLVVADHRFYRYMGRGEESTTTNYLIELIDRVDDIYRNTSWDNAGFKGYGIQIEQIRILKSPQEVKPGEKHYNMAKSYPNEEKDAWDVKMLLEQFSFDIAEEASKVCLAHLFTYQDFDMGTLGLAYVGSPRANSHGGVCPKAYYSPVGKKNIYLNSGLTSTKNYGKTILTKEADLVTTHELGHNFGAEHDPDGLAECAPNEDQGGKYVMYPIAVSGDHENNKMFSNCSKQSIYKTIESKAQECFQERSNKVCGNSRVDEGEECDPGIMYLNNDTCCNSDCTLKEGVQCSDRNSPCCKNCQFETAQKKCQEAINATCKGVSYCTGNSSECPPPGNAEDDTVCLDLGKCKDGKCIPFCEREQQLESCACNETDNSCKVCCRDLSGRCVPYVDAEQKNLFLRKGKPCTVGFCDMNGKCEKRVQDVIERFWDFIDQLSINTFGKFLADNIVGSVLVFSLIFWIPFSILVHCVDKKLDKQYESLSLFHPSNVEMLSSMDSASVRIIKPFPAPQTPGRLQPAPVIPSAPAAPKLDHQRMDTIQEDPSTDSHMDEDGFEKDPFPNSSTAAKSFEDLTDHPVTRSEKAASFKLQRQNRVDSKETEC
FAS-TE inh = FAS thioesterase (human) inhibition. AID 602261. inhibition, % at 15 µM. P49327. hit rate 0.67% among 360,000. recombinant FAS-TE, OMFH fluorogenic substrate, fluorescence endpoint;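 active = compounds whose normalised, plate-corrected inhibition of enzyme fluorescence in the single-dose primary screen is 50% or more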
CaV13 FRET inh = Disruptors of the CACNA1D IQ motif to Ca2+-dependent inactivation inhibitor domain association, primary screening, Förster resonance energy transfer in intact living …; HEK cells, CFP/YFP FRET ICDI-IQ, plate reader, 10 min; percent FRET-ratio fall versus neutral wells; inhibition, % at 12.3 µM; hit rate 0.098% among 340,000;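 active = mean replicate inhibition of at least 30% and at least 1% of replicates passing that level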
ADAM10 counter = counter-screen for ADAM17 exosite inhibitors: inhibitors of human ADAM10; hit rate 47% among 2,900; inhibition, % at 6.95 µM; recombinant ADAM10, EDANS/DABCYL FRET peptide cleavage, 3 h; AID 743256; shares compounds with ADAM17 inh;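 active = mean inhibition over the triplicate runs exceeds the activity threshold set in the earlier primary screen, cut at about 20% in these data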
ADAM17 confirm = human ADAM17 inhibition, confirmation; shares compounds with ADAM17 inh; recombinant ADAM17, EDANS/DABCYL QFRET peptide cleavage; inhibition, % at 6.95 µM; hit rate 65% among 2,900; AID 743257;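 active = mean inhibition across replicates above the hit cutoff set in the primary screen, cut at about 8.5% in these data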
Large screens that a line does not name were inactive (follow-up assays come after a bar, where shown). Most compounds without a hit are left out; they make up all but 2.9% or so of the library.

O=S(=O)(c1cc(F)ccc1F)N1CCC2(CC1)OCCN2S(=O)(=O)c1cccs1	none
COc1cc(OC)nc(C(NC(=O)C2CCN(Cc3c[nH]c4ccccc34)CC2)c2ccc(Cl)cc2)n1 (centres undefined)	none (no result: Arr AP2 block)
CCCN(CCC)S(=O)(=O)c1ccc(C(=O)Nc2nnc(-c3cccc(OC)c3)o2)cc1	none
COc1ccc(OC)c(NC(=O)COC(=O)c2c3c(nc4ccccc24)CCCC3)c1	ADAM17 inh 11 | ADAM10 counter inactive | ADAM17 confirm 14
CCN1CCN(c2cc(SC(C)C)nc(-c3ccc(OC)cc3)n2)CC1	ADAM17 inh 13 | ADAM10 counter 23 | ADAM17 confirm 15
Cc1ccc(-c2[nH]ncc2/C=N/n2c(COc3ccccc3)nc3ccccc3c2=O)cc1	none
C[C@H](CO)N1C[C@H](C)[C@@H](CN(C)S(=O)(=O)c2ccccc2)Oc2c(NC(=O)Nc3ccccc3)cccc2C1=O	none
COC(=O)c1ccc2nc(-c3ccc(C#N)cc3)c(Cc3cccc(Cl)c3)n2c1	none (no result: Arr AP2 block)
CN1C(=O)c2cc(NC(=O)Nc3ccccc3)ccc2OC[C@H]2O[C@@H](CC(=O)NC3CCC3)CC[C@@H]21	none (no result: NRP1-CendR mod, Arr AP2 block, FAS-TE inh, CaV13 FRET inh)
Cc1cccc2sc(NC(=O)CN(C)S(=O)(=O)c3ccc(Br)s3)nc12	ADAM17 inh 8.8 | ADAM10 counter 44 | ADAM17 confirm 24
C[C@@H]1CN([C@H](C)CO)C(=O)c2cc(NC(=O)Cc3cn(C)c4ccccc34)ccc2O[C@H]1CN(C)C(=O)Nc1ccc2c(c1)OCO2	ADAM17 inh 14 | ADAM10 counter inactive | ADAM17 confirm inactive
O=C(Nc1ccccc1-c1ccccc1)c1ccccc1	none
CC(COc1cccc(F)c1)CN1CCC(C(O)(c2ccccc2)c2ccccc2)CC1 (centres undefined)	ADAM17 inh 9.8 (no result: NRP1-CendR mod, Arr AP2 block, FAS-TE inh, CaV13 FRET inh) | ADAM10 counter inactive | ADAM17 confirm inactive
Cc1ccc(NC(=O)c2ccc3c(c2)OCCO3)cc1S(=O)(=O)Nc1cccc(Cl)c1	NRP1-CendR mod 37, ADAM17 inh 9.8 | ADAM10 counter 21 | ADAM17 confirm 11
C#Cc1ccc([C@@H]2C=C(C(=O)Nc3ccccc3)O[C@H](OCC)[C@H]2CCCO)cc1	ADAM17 inh 11 | ADAM10 counter inactive | ADAM17 confirm inactive
Cc1[nH]c2ccccc2c1CC(=O)Nc1ccc(Nc2ccncc2)cc1	none (no result: NRP1-CendR mod, Arr AP2 block, FAS-TE inh, CaV13 FRET inh)
CCc1ccccc1NC(=O)CCS(=O)(=O)c1ccc(OC)cc1	none
C[C@@H]1CN([C@H](C)CO)C(=O)c2cc(Br)cnc2O[C@@H]1CN(C)C(=O)c1ccccc1	none (no result: Arr AP2 block)
COC(=O)[C@H](CC(C)C)N1Cc2nnn(CC3CCCCC3)c2-c2cc(F)ccc2S1(=O)=O	none (no result: NRP1-CendR mod, Arr AP2 block, FAS-TE inh, CaV13 FRET inh)
CCOc1cc(/C=C2\SC(=S)N(Nc3ccccc3)C2=O)ccc1O	ADAM17 inh 9.5 | ADAM10 counter 31 | ADAM17 confirm 14
CC(C)C[C@@H]1COc2cc(NCCO)ccc2S(=O)(=O)N1	none (no result: NRP1-CendR mod, Arr AP2 block, FAS-TE inh)
CC[C@@H]1C/C=C\Cc2ccccc2[C@@H](C(=O)C[C@@H](O)CC(C)=O)OC1=O	none
CCCC12CN(C(=O)c3ccco3)CC(CCC)(CN(C(=O)c3ccco3)C1)C2=O	none
CCOC(=O)Cc1csc(NC(=O)COc2ccccc2)n1	ADAM17 inh 10.0 | ADAM10 counter inactive | ADAM17 confirm inactive
CCC/C(O)=C1\C(=O)CC(C)(C)CC1=Nc1ccc(OC)cc1	none
O=C(Nc1ccc(S(=O)(=O)N2CCCCC2)cc1)c1ccc(CN2CCc3ccccc3C2)cc1	ADAM17 inh 8.8 (no result: CaV13 FRET inh) | ADAM10 counter inactive | ADAM17 confirm 9.6
COC(=O)c1ccc(-n2c(C)cc(C(=O)CSc3ccc(NC(C)=O)cc3)c2C)cc1	ADAM17 inh 9.0 | ADAM10 counter 22 | ADAM17 confirm 16
C(=C\c1ccccc1)/CN1CCN(C(c2cc3ccccc3o2)c2nnnn2Cc2ccccc2)CC1 (centres undefined)	none (no result: Arr AP2 block, CaV13 FRET inh)
CC(=O)Nc1cc(-c2cccnc2)cn2c(-c3ccc(F)cc3)cnc12	none (no result: Arr AP2 block)
O=C(CSc1cccc(C(F)(F)F)c1)NC(=O)c1ccccc1	ADAM17 inh 8.7 | ADAM10 counter inactive | ADAM17 confirm inactive
O=C(NNc1ccccc1Br)C(=O)n1ccc2ccccc21	ADAM17 inh 9.5 | ADAM10 counter inactive | ADAM17 confirm inactive
COc1cc(CN2C[C@@H](CO)O[C@@H](n3cnc4c(N5CCN(c6ccccc6)CC5)ncnc43)C2)cc(OC)c1OC	NRP1-CendR mod 37, ADAM17 inh 9.1 (no result: Arr AP2 block) | ADAM10 counter inactive | ADAM17 confirm inactive
CCn1c(-c2ccccc2Cl)nn(CC(=O)Nc2cc(Cl)ccc2Cl)c1=S	ADAM17 inh 12 (no result: CaV13 FRET inh) | ADAM10 counter inactive | ADAM17 confirm inactive
COc1ccc(C2=Nc3ccccc3N(C(=O)c3cc(Cl)cc(Cl)c3)C2C(=O)NCc2ccccc2)cc1 (centres undefined)	none (no result: Arr AP2 block, FAS-TE inh)
CC(C)c1ccc(S(=O)(=O)Nc2ccc3c(c2)OCO3)cc1	ADAM17 inh 12 | ADAM10 counter inactive | ADAM17 confirm inactive
COc1cc2c(c3c1c(=O)c1ccccc1n3C)C=CC(C)(C)O2	none (no result: NRP1-CendR mod, Arr AP2 block, FAS-TE inh, CaV13 FRET inh)
O=C(Nc1cccc(S(=O)(=O)NCc2ccco2)c1)c1cc(-c2ccccc2)nc2ccccc12	ADAM17 inh 10 | ADAM10 counter 31 | ADAM17 confirm 17
C=CCC[C@@H](Cc1ccc(F)cc1)C(=O)OC[C@@H]1CCCN1C(=O)[C@@H](CC=C)CC(=O)N[C@@H](CO)Cc1ccccc1	ADAM17 inh 9.1 | ADAM10 counter inactive | ADAM17 confirm 9.3
COc1cccc(C(=O)COc2cccc(NC(=O)c3ccco3)c2)c1	ADAM17 inh 9.2 | ADAM10 counter inactive | ADAM17 confirm inactive
Cc1cccc2cc(C3CC(c4ccco4)=NN3S(=O)(=O)c3ccccc3)c(Cl)nc12 (centres undefined)	ADAM17 inh 9.4 | ADAM10 counter 20 | ADAM17 confirm 12
O=C(CSc1ncn[nH]1)Nc1ccc2c(c1)CCC2	ADAM17 inh 8.8 | ADAM10 counter inactive | ADAM17 confirm inactive
